According to ChEMBL document CHEMBL1123598, “Inactivation of thymidylate synthase at an alternate high-affinity binding site” (J Med Chem, 1987):

Target: T1, Thymidylate synthase (Lactobacillus casei) (UniProt P00469)
T1 sequence (whole entry): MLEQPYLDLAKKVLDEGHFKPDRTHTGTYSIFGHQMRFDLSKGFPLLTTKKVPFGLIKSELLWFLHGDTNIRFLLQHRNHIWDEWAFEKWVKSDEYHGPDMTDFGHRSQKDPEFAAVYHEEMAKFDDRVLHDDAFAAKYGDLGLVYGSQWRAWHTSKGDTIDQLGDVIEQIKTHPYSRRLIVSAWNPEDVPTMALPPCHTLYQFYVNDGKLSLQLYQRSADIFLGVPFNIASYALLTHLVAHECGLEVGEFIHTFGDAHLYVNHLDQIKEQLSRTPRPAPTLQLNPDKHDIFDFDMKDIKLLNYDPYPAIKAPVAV
Test: Kinetic constant for the inactivation of Lactobacillus casei thymidylate synthase was determined at the concentration of 60 uM in the absence of substrate
Conditions: Lacticaseibacillus casei
Procedure, shortened: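 Enzyme (sp act. 3.2 μM mg⁻¹ min⁻¹) incubated with inhibitor in 0.1 M phosphate buffer, pH 6.8, 30 °C, with no substrate or with substrate at the stated concentration. Aliquots were withdrawn at intervals and residual activity was measured with 50 μM substrate in a 60-s assay. k_obsd was taken from activity loss; k2 and Ka came from the double-reciprocal plot of 1/k_obsd vs 1/[inhibitor].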

k: 5 se-1
SMILES: CC1=CC(=O)c2ccccc2C1=O
